Measured values of several laboratories.
pIC50: −log10 of the molar value. Converted amounts (≈) assume the structure as drawn.

| Compound | organism | assay | system | conditions | quantity | value |
| --- | --- | --- | --- | --- | --- | --- |
| CC1=NN(CNC(=O)c2ccccc2)C(=O)C1=NNn1c(-c2ccccc2)nc2ccccc2c1=O | Monascus purpureus | microbial growth, broth dilution |  |  | MIC | 104 µM (≈ 49.8 µg/mL) |
| CCOC(=O)c1cc(-c2ccccc2)sc1NC(=O)c1c(F)c(F)c(F)c(F)c1F | Mycobacterium tuberculosis | microbial growth, resazurin | H37RV |  | MIC | > 200 µM |
| CC(C)(C)c1nc(N2CCCCC2)c2ccccc2n1 | Trypanosoma cruzi | parasite growth, imaging | U2OS | intracellular, amastigote | pIC50 | 4.67 |
| CCOC(=O)c1c(NC(=O)c2ccccc2)sc2c1CCN(CC)C2 | Mycobacterium tuberculosis | microbial growth, resazurin | H37RV |  | MIC | 279 µM (≈ 100 µg/mL) |
| c1ccc(-c2nc(N3CCC(c4ccccn4)C3)c3ccccc3n2)cc1 (centres unmarked) | Trypanosoma cruzi | parasite growth, imaging | U2OS | intracellular, amastigote | pIC50 | 5.32 |
| CCOC(=O)c1cc(-c2ccccc2)sc1NC(=O)c1cc(C(F)(F)F)cc(C(F)(F)F)c1 | Mycobacterium tuberculosis | microbial growth, resazurin | H37RV |  | MIC | > 200 µM |
| c1ccc2c(N3CCCCC3)nc(-n3cccn3)nc2c1 | Trypanosoma cruzi | parasite growth, imaging | U2OS | intracellular, amastigote | pIC50 | 5.05 |
| COc1ccccc1CNC(=O)c1cc(-c2ccccc2)sc1N | Mycobacterium tuberculosis | microbial growth, resazurin | H37RV |  | MIC | > 200 µM |
| O=C(O)c1cn(C2CC2)c2cc(N3CCNCC3)c(F)cc2c1=O | Monascus purpureus | microbial growth, broth dilution |  |  | MIC | 6.25 µM (≈ 2.07 µg/mL) |
| [H]/N=C(/N)N[C@H]1[C@H](O)[C@@H](O)[C@H](O[C@@H]2O[C@@H](C)[C@](O)(C=O)[C@H]2O[C@@H]2O[C@@H](CO)[C@H](O)[C@@H](O)[C@@H]2NC)[C@@H](N/C(N)=N\[H])[C@@H]1O | Mycobacterium tuberculosis | microbial growth, disc diffusion | ATCC25177 | 10 µg/disc, 12 days | inhibition zone | 40 mm |
| O=C(N[C@@H](Cc1ccccc1)C(=O)c1cc(-c2ccccc2)no1)[C@H](Cc1ccccc1)NC(=O)N1CCOCC1 (mixture of isomers) | Trypanosoma cruzi | parasite growth | TULAHUEN | intracellular, amastigote | pIC50 | 4.55 |
| Nc1nc(O)c2ncn(COC(CO)CO)c2n1 | Human betaherpesvirus 5 | cytopathic effect | AD169 |  | pIC50 | 6.05 |
| Cn1cc(-c2nc(N3CCC(c4ccccn4)C3)c3ccccc3n2)cn1 (centres unmarked) | Trypanosoma cruzi | parasite growth, imaging | U2OS | intracellular, amastigote | pIC50 | 5.59 |
| CC1=NN(CNC(=O)c2ccccn2)C(=O)C1=NNn1c(-c2ccccc2)nc2ccccc2c1=O | Monascus purpureus | microbial growth, broth dilution |  |  | MIC | 104 µM (≈ 50 µg/mL) |
| CCCCNC(=O)c1c(N)sc2c1CCCC2 | Mycobacterium tuberculosis | microbial growth, resazurin | H37RV |  | MIC | > 300 µM |
| N#Cc1cccc(-c2nc(N3CCC(c4ccccn4)C3)c3ccccc3n2)c1 (centres unmarked) | Trypanosoma cruzi | parasite growth, imaging | U2OS | intracellular, amastigote | pIC50 | 5.16 |
| Cc1ccc2nc(-c3ccc(F)c(F)c3)c(CN3CCN(C4CCCCC4)CC3)n2c1 | Trypanosoma cruzi | parasite growth | TULAHUEN | 6 days, intracellular, amastigote | EC90 | > 5 µM |
| CCOC(=O)c1c(NC(=O)c2ccccc2)sc2c1CCN(C(=O)OC(C)(C)C)C2 | Mycobacterium tuberculosis | microbial growth, resazurin | H37RV |  | MIC | > 200 µM |
| c1ccc(CNc2nc(-c3ccccn3)nc3ccccc23)cc1 | Trypanosoma cruzi | parasite growth, imaging | U2OS | intracellular, amastigote | pIC50 | 5.85 |
| CC1=NN(CNc2ccc(C(=O)O)cc2)C(=O)C1=NNn1c(-c2ccccc2)nc2ccccc2c1=O | Monascus purpureus | microbial growth, broth dilution |  |  | MIC | 101 µM (≈ 50 µg/mL) |
| CCCCNC(=O)c1c(N)sc2c1CCN(CC)C2 | Mycobacterium tuberculosis | microbial growth, resazurin | H37RV |  | pIC50 | < 3.52 |
| CC(C)(Nc1nc(-c2ccccn2)nc2ccccc12)c1ccccn1 | Trypanosoma cruzi | parasite growth, imaging | U2OS | intracellular, amastigote | pIC50 | 5.85 |
| Cc1cc2nc(C(=O)N3CCOCC3)cc(-c3ccccc3Cl)c2c(C)c1-c1ccncc1 | Mycobacterium tuberculosis | microbial growth | H37RV |  | MIC90 | 15 µM (≈ 6.87 µg/mL) |
